According to ChEMBL document CHEMBL3046785, “Antifungal activity of borrelidin produced by a Streptomyces strain isolated from soybean” (J Agric Food Chem, 2012):
Values after ≈ are worked out from the molar mass of the structure shown.

Assays:
Phytophthora sojae [1] = assay: Antifungal activity against Phytophthora sojae race 1 in germinated soybean seeds assessed as disease control efficacy at 1 mg/L after 48 hr relative to control; format: functional
Outline: (§1)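 Seeds (Hefeng-25) were surface-sterilised (10% NaOCl, 20 min), rinsed, and germinated at 30 °C until roots exceeded 10 mm, five per dish on wet filter paper. Roots received 2 mL of solution: 1% Tween 80 in water, or 25% WP in water (4/20/40 mg/L = 1/5/10 mg a.i./L). A 7 mm race 1 disk was placed on the roots and removed after 24 h. After 48 h at 28 °C, roots were rated 0–4 and disease index computed. Efficiency is relative to the inoculated Tween control. Three experiments.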

Phytophthora sojae [2] = assay: Antifungal activity against Phytophthora sojae race 1 in germinated soybean seeds assessed as root length at 1 mg/L after 48 hr (untreated control = 4.15 +/- 0.71 cm); format: functional
Phytophthora sojae [3] = assay: Antifungal activity against Phytophthora sojae race 1 in germinated soybean seeds assessed as root length at 5 mg/L after 48 hr (untreated control = 4.15 +/- 0.71 cm); format: functional
Phytophthora sojae [4] = assay: Antifungal activity against Phytophthora sojae race 1 in germinated soybean seeds assessed as lesion length at 10 mg/L after 48 hr (untreated control = 3.34 +/- 0.64 cm); format: functional
Phytophthora sojae [5] = assay: Antifungal activity against Phytophthora sojae race 1 in germinated soybean seeds assessed as disease control efficacy at 10 mg/L after 48 hr relative to control; format: functional; outline: as §1
Phytophthora sojae [6] = assay: Antifungal activity against Phytophthora sojae race 1 in germinated soybean seeds assessed as lesion length at 5 mg/L after 48 hr (untreated control = 3.34 +/- 0.64 cm); format: functional
Phytophthora sojae [7] = assay: Antifungal activity against Phytophthora sojae race 5 assessed as growth inhibition at 28 degC after 7 days (beneficial crop soybean); format: functional, organism-based; conditions: race 5, 168 h
Outline: (§2)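 Race-specific mycelial growth assay on carrot agar (CA) at 28 °C. Test article was dissolved in methanol, diluted with water and added to CA; a 0.2% methanol plate served as negative control. A 5 mm plug from the colony margin was centred on each plate. Colony diameters were recorded once the control was covered. Inhibition = (1 − D/Dc) × 100. EC50/EC95 came from linear regression. Run in triplicate.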

Phytophthora sojae [8] = assay: Antifungal activity against Phytophthora sojae race 1 in germinated soybean seeds assessed as root length at 10 mg/L after 48 hr (untreated control = 4.15 +/- 0.71 cm); format: functional
Phytophthora sojae [9] = assay: Antifungal activity against Phytophthora sojae race 1 in germinated soybean seeds assessed as disease control efficacy at 5 mg/L after 48 hr relative to control; format: functional; outline: as §1
Phytophthora sojae [10] = assay: Antifungal activity against Phytophthora sojae race 1 in germinated soybean seeds assessed as lesion length at 1 mg/L after 48 hr (untreated control = 3.34 +/- 0.64 cm); format: functional
Phytophthora sojae [11] = assay: Antifungal activity against Phytophthora sojae race 1 assessed as growth inhibition at 28 degC after 7 days (beneficial crop soybean); format: functional, organism-based; conditions: race 1, 168 h; outline: as §2
Phytophthora sojae [12] = assay: Antifungal activity against Phytophthora sojae race 4 assessed as growth inhibition at 28 degC after 7 days (beneficial crop soybean); format: functional, organism-based; conditions: race 4, 168 h; outline: as §2
Phytophthora sojae [13] = assay: Antifungal activity against Phytophthora sojae race 9 assessed as growth inhibition at 28 degC after 7 days (beneficial crop soybean); format: functional, organism-based; conditions: race 9, 168 h; outline: as §2
Glycine max = assay: Phytotoxicity against germinated Glycine max (soybean) seeds at 10 mg/L; format: organism-based; conditions: in vivo
Phytophthora sojae [14] = assay: Antifungal activity against Phytophthora sojae race 44 assessed as growth inhibition at 28 degC after 7 days (beneficial crop soybean); format: functional, organism-based; conditions: race 44, 168 h; outline: as §2
Phytophthora sojae [15] = assay: Antifungal activity against Phytophthora sojae race 3 assessed as growth inhibition at 28 degC after 7 days (beneficial crop soybean); format: functional, organism-based; conditions: race 3, 168 h; outline: as §2
Phytophthora sojae [16] = assay: Antifungal activity against Phytophthora sojae race 54 assessed as growth inhibition at 28 degC after 7 days (beneficial crop soybean); format: functional, organism-based; conditions: race 54, 168 h; outline: as §2
Phytophthora sojae [17] = assay: Antifungal activity against Phytophthora sojae race 13 assessed as growth inhibition at 28 degC after 7 days (beneficial crop soybean); format: functional, organism-based; conditions: race 13, 168 h; outline: as §2
Phytophthora sojae [18] = assay: Antifungal activity against Phytophthora sojae race 1 in germinated soybean seeds assessed as root length at 20 mg/L after 48 hr compound at 25% WP (untreated control = 4.15 +/- 0.71 cm); format: functional
Phytophthora sojae [19] = assay: Antifungal activity against Phytophthora sojae race 1 in germinated soybean seeds assessed as disease control efficacy at 4 mg/L after 48 hr compound at 25% WP relative to control; format: functional; outline: as §1
Phytophthora sojae [20] = assay: Antifungal activity against Phytophthora sojae race 1 in germinated soybean seeds assessed as disease control efficacy at 20 mg/L after 48 hr compound at 25% WP relative to control; format: functional; outline: as §1
Phytophthora sojae [21] = assay: Antifungal activity against Phytophthora sojae race 1 in germinated soybean seeds assessed as lesion length at 40 mg/L after 48 hr compound at 25% WP (untreated control = 3.34 +/- 0.64 cm); format: functional
Phytophthora sojae [22] = assay: Antifungal activity against Phytophthora sojae race 1 in germinated soybean seeds assessed as disease control efficacy at 40 mg/L after 48 hr compound at 25% WP relative to control; format: functional; outline: as §1
Phytophthora sojae [23] = assay: Antifungal activity against Phytophthora sojae race 1 in germinated soybean seeds assessed as lesion length at 4 mg/L after 48 hr compound at 25% WP (untreated control = 3.34 +/- 0.64 cm); format: functional
Phytophthora sojae [24] = assay: Antifungal activity against Phytophthora sojae race 1 in germinated soybean seeds assessed as root length at 4 mg/L after 48 hr compound at 25% WP (untreated control = 4.15 +/- 0.71 cm); format: functional
Phytophthora sojae [25] = assay: Antifungal activity against Phytophthora sojae race 1 in germinated soybean seeds assessed as root length at 40 mg/L after 48 hr compound at 25% WP (untreated control = 4.15 +/- 0.71 cm); format: functional
Phytophthora sojae [26] = assay: Antifungal activity against Phytophthora sojae race 1 in germinated soybean seeds assessed as lesion length at 20 mg/L after 48 hr compound at 25% WP (untreated control = 3.34 +/- 0.64 cm); format: functional

Row | Structure (SMILES) | EC50 (Phytophthora sojae [7]) [µg/mL] | EC95 (Phytophthora sojae [7]) [µg/mL] | EC50 (Phytophthora sojae [11]) [µg/mL] | EC95 (Phytophthora sojae [11]) [µg/mL] | EC50 (Phytophthora sojae [12]) [µg/mL] | EC95 (Phytophthora sojae [12]) [µg/mL] | EC50 (Phytophthora sojae [13]) [µg/mL] | EC95 (Phytophthora sojae [13]) [µg/mL] | EC50 (Phytophthora sojae [14]) [µg/mL] | EC95 (Phytophthora sojae [14]) [µg/mL] | EC50 (Phytophthora sojae [15]) [µg/mL] | EC95 (Phytophthora sojae [15]) [µg/mL] | EC50 (Phytophthora sojae [16]) [µg/mL] | EC95 (Phytophthora sojae [16]) [µg/mL] | EC50 (Phytophthora sojae [17]) [µg/mL] | EC95 (Phytophthora sojae [17]) [µg/mL] | also measured
1 | C[C@@H]1C[C@H](C)C[C@H](C)[C@@H](O)CC(=O)O[C@H]([C@@H]2CCC[C@H]2C(=O)O)C/C=C/C=C(/C#N)[C@H](O)[C@@H](C)C1 [BORRELIDIN] | 0.0052 (≈ 0.0106 µM) | 0.02 (≈ 0.0408 µM) | 0.0056 (≈ 0.0114 µM) | 0.026 (≈ 0.0531 µM) | 0.0038 (≈ 0.00776 µM) | 0.017 (≈ 0.0347 µM) | 0.0053 (≈ 0.0108 µM) | 0.02 (≈ 0.0408 µM) | 0.0047 (≈ 0.0096 µM) | 0.018 (≈ 0.0368 µM) | 0.0051 (≈ 0.0104 µM) | 0.021 (≈ 0.0429 µM) | 0.0057 (≈ 0.0116 µM) | 0.021 (≈ 0.0429 µM) | 0.0057 (≈ 0.0116 µM) | 0.021 (≈ 0.0429 µM) | Efficacy (Phytophthora sojae [1]): 56.25%; Activity (Phytophthora sojae [2]): 6.24 cm; Activity (Phytophthora sojae [3]): 6.53 cm; Activity (Phytophthora sojae [4]): 0.25 cm; Efficacy (Phytophthora sojae [5]): 94.72%; Activity (Phytophthora sojae [6]): 0.73 cm; Activity (Phytophthora sojae [8]): 6.81 cm; Efficacy (Phytophthora sojae [9]): 80.76%; Activity (Phytophthora sojae [10]): 1.91 cm; Activity (Glycine max): Non-toxic
2 | COCC(=O)N(c1c(C)cccc1C)C(C)C(=O)OC (stereo unspecified) [METALAXYL] | 0.3 (≈ 1.07 µM) | 11.6 (≈ 41.5 µM) | 0.35 (≈ 1.25 µM) | 6.82 (≈ 24.4 µM) | 0.18 (≈ 0.644 µM) | 8.03 (≈ 28.7 µM) | 0.34 (≈ 1.22 µM) | 11.8 (≈ 42.3 µM) | 0.28 (≈ 1 µM) | 12.2 (≈ 43.9 µM) | 0.17 (≈ 0.609 µM) | 4.63 (≈ 16.6 µM) | 0.3 (≈ 1.07 µM) | 13.3 (≈ 47.5 µM) | 0.32 (≈ 1.15 µM) | 7.55 (≈ 27 µM) | Activity (Phytophthora sojae [18]): 6.48 cm; Efficacy (Phytophthora sojae [19]): 45.52%; Efficacy (Phytophthora sojae [20]): 71.97%; Activity (Phytophthora sojae [21]): 0.62 cm; Efficacy (Phytophthora sojae [22]): 87.7%; Activity (Phytophthora sojae [23]): 2.57 cm; Activity (Phytophthora sojae [24]): 6.21 cm; Activity (Phytophthora sojae [25]): 6.73 cm; Activity (Phytophthora sojae [26]): 1.34 cm
